These results are taken from PMC3848259 (Cellular signalling, 2013).

“Also recorded” adds a separate entry of the source.

What is called IC50 is the concentration that gives 50% inhibition.

The target in experiment [1] is T1, RGS4-Gαo binding (Rattus norvegicus, UniProt P49799).
T1 sequence (P49799 52-205 limits assumed): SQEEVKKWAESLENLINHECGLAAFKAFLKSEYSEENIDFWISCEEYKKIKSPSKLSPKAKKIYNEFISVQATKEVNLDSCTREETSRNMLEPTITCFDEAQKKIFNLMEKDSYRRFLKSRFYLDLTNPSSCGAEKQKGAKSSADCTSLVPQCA
The experiment can be described thus: Flow Cytometry Protein Interaction Assay. Particulars: read-out: FCPIA IC50, compounds 100 nM-100 μM, three independent experiments. In outline: (§1)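 Multiplexed bead assay: biotinylated MBP-Δ51 RGS4, cysteine-free Δ51 RGS4 (seven RGS-box Cys→Ala) and His-tagged RGS8 (61–198) on separate streptavidin Luminex bead sets. Buffer 50 mM HEPES pH 7.4, 100 mM NaCl, 0.1% lubrol, 1% BSA. Test compound (100 nM–100 μM) for 15 min at RT. AlexaFluor532-Gαo (30 nM final) with GDP·AlF4 and 1 mM MgCl for 30 min at RT. Read by flow cytometry; nonlinear regression.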
Background: Flow cytometry measures light scatter and fluorescence of single cells or particles in a stream.

Experiment [2] concerns the target T2, RGS4 stimulation of Gαi1 (R178M/A326S) GTP hydrolysis (Rattus norvegicus, UniProt P49799).
T2 sequence (P49799 52-205): T1 sequence (P49799 52-205 limits assumed)
The experiment can be described thus: Receptor-independent steady-state GTPase acceleration protein assay. It is filed as biochemical. Particulars: read-out: SS-GAP IC50; 200 nM Δ51 RGS4-MBP, 6 μM Gαi1 (R178M/A326S), 300 μM GTP. In outline:
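Receptor-independent GTPase: Δ51 RGS4 (residues 52-205)-MBP with His-tagged Gαi1 R178M/A326S. Buffer: 50 mM HEPES pH 7.4, 100 mM NaCl, 0.01% Lubrol, 5 mM MgCl, 10 μg/mL BSA. Test compound in half-log steps, 100 nM–100 μM. Started with GTP; 120 min at room temperature. Quenched with HCl/malachite green plus citrate stabiliser, 20 min, then A630. IC50 by nonlinear regression; three independent experiments, duplicate wells.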

Experiment [3] has as its system RGS4 in HEK293-FlpIn-TREx/M3R/RGS4 cells. The experiment can be described thus: Cell-based calcium signaling assay in M3-R4 cells. More on the design: species or system human. Particulars: read-out: Cellular Activity IC50, Dox treated, carbachol-stimulated calcium.
The target in experiment [4] is T1, RGS4-Gαo binding. The experiment can be described thus: FCPIA reversibility. The following applies: 100 μM compound; for inhibition of RGS4-G-protein binding: FCPIA; for reversibility of RGS4 inhibition: beads washed three times, ten minute washing period. The gist of the method: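 Biotinylated RGS4 on streptavidin Luminex beads preincubated 30 min at room temperature with 100 μM test compound or DMSO, then washed three times in 50 mM HEPES pH 7.4/100 mM NaCl/0.1% lubrol/1% BSA. Beads split: one set re-dosed with 100 μM compound, other DMSO. Each then mixed with AlexaFluor 532-Gαo (30 nM final) plus GDP·AlF4/1 mM MgCl. Binding read by flow cytometry. Three independent experiments.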

The target in another experiment is RGS4 (-Cys) (Homo sapiens, UniProt P49798, C132A/C148A/C183A/C197A/C204A/C71A/C95A). The experiment can be described thus: Multiplexed FCPIA, RGS4 lacking cysteines. Format: binding. The gist of the method:
as §1

The target of the next experiment is T3, RGS8 (Homo sapiens, UniProt P57771).
T3 sequence (P57771 61-198 isoform P57771-2): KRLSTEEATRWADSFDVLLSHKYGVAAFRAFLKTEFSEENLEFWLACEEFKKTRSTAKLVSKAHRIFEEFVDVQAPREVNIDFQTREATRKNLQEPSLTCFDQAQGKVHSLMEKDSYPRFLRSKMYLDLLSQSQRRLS
The experiment can be described thus: Multiplexed FCPIA, RGS8. Format: binding. The gist of the method: as §1

In another experiment the target is T4, RGS7 (Homo sapiens, UniProt P49802).
T4 sequence (P49802 333-448 limits assumed): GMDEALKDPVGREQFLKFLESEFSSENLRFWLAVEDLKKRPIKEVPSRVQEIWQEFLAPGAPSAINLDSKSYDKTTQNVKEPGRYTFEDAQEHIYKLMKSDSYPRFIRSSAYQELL
The experiment can be described thus: Multiplexed FCPIA, RGS7. Format: binding. The following applies: 100 nM to 100 μM, RGS7 lacks cysteine residues.

For a further experiment, the target named is T5, RGS19 (Homo sapiens, UniProt P49795).
T5 sequence (P49795 1-206 limits assumed): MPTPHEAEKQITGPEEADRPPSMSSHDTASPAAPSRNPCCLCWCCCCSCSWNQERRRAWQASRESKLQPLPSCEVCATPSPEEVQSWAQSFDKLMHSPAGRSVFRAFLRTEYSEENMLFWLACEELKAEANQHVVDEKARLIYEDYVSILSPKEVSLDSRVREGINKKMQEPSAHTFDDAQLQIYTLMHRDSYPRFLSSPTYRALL
The experiment can be described thus: Multiplexed FCPIA, RGS19. Format: binding. The following applies: 100 nM to 100 μM. In outline:
(§2)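 Biotinylated RGS proteins (RGS16 full-length, RGS19 ΔC11, both MBP fusions) were each coupled to separate streptavidin Luminex bead sets and pooled per well. Buffer: 50 mM HEPES pH 7.4, 100 mM NaCl, 0.1% lubrol, 1% BSA. Test compound (100 nM–100 μM) or DMSO added for 15 min at room temperature. AlexaFluor 532-Gαo (30 nM final) with GDP·AlF4/1 mM MgCl added for 30 min. Flow-cytometric binding read; nonlinear regression.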

In another experiment the target is T6, RGS16 (Homo sapiens, UniProt O15492).
T6 sequence (O15492 1-202): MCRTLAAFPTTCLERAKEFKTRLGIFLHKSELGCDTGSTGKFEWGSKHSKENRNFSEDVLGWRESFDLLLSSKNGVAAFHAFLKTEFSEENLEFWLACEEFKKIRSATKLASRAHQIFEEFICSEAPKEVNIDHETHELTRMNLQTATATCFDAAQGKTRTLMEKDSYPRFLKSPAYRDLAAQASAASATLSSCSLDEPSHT
The experiment can be described thus: Multiplexed FCPIA, RGS16. Format: binding. Particulars: 100 nM to 100 μM. The gist of the method: as §2

RGS4 (-Cys), sequence (P49798 52-205 C71A/C95A/C132A/C148A/C183A/C197A/C204A limits assumed, species assumed): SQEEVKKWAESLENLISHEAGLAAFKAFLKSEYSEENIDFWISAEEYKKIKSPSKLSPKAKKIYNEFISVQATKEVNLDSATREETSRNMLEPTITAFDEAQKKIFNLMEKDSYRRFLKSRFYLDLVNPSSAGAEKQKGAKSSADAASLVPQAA

As to `O=C1NC(=S)N(c2ccccc2F)C(=O)/C1=C\c1cccs1` [CID 1905297], the IC50 at RGS4-Gαo binding [1] turned out to be 27.9 µM; in experiment [2] it was 35.6 µM; in [3], 23.8 µM. In addition, the “inhibition of RGS4-G-protein binding” value at RGS4-Gαo binding [4] was “greater than 85%”. Further, the “reversibility of RGS4 inhibition” value at RGS4-Gαo binding [4] is reported as “more than 50%”.

For the compound `Br.CN1CCc2cc(O)cc3c2[C@H]1Cc1ccc(O)c(O)c1-3` [CID 11957531], the “Inhibition of Gα binding to RGS4 (-Cys)” value on RGS4 (-Cys) was “Inhibition of Gα binding to RGS4 (-Cys) or RGS8 occurred”. In addition, the “Inhibition of Gα binding to RGS8” value at RGS8 is on record as “Inhibition of Gα binding to RGS4 (-Cys) or RGS8 occurred”.

On to `Cc1ccc(/C=C2\C(=O)NC(=S)N(c3ccc(F)cc3)C2=O)s1` [CID 1389577], for which the 50% inhibitory concentration (IC50) came out at 18.3 µM at RGS4-Gαo binding [1], 10.9 µM in experiment [2] and 15 µM in experiment [3]. The “inhibition of RGS4-G-protein binding” value at RGS4-Gαo binding [4] is “greater than 85%”. For the same compound, the “reversibility of RGS4 inhibition” value at RGS4-Gαo binding [4] is “more than 50%”. The “activity towards RGS7” value on RGS7 is listed as “showed activity towards RGS7; also recorded: activity was observed”.

On to `CN1C(=O)/C(=C\c2ccc(Br)s2)C(=O)NC1=S` [CID 1777233], for which the results for the IC50 (on RGS4-Gαo binding [1]; in [2]; in experiment [3]) were 15.3 µM, 9.4 µM and 20 µM, respectively. Further, the “inhibition of RGS4-G-protein binding” value on RGS4-Gαo binding [4] was “greater than 85%”. Moreover, at RGS4-Gαo binding [4], the “reversibility of RGS4 inhibition” value is on record as “more than 50%”. For the same compound, the “potency difference RGS4 versus RGS19” value at RGS19 stood at 2 fold.

Take `COc1ccc(NC(=O)/C(Cl)=C(/Cl)[S+]([O-])Cc2ccccc2)cn1` (stereo not drawn) [CID 1472216]: the IC50 worked out at 1.7 ± 0.5 µM at RGS4-Gαo binding [1] and 1.6 ± 0.4 µM in experiment [2].

Take `Br.CCCN1CCc2cc(O)cc3c2[C@H]1Cc1ccc(O)c(O)c1-3` [CID 10069059]: the “Inhibition of Gα binding to RGS4 (-Cys)” value at RGS4 (-Cys) is “Inhibition of Gα binding to RGS4 (-Cys) or RGS8 occurred”. The “Inhibition of Gα binding to RGS8” value on RGS8 is given as “Inhibition of Gα binding to RGS4 (-Cys) or RGS8 occurred”.

Consider `O=C1N=c2ccccc2=C1c1c(O)n(-c2cccc(F)c2)[nH]c1=O` [CID 5428579], for which the IC50 on RGS4-Gαo binding [1] was determined as 8.2 µM; in [2], 55.8 µM; in experiment [3], 35.5 µM. Besides, the “inhibition of RGS4-G-protein binding” value on RGS4-Gαo binding [4] is given as “greater than 85%”. Besides, the “reversibility of RGS4 inhibition” value at RGS4-Gαo binding [4] is “more than 50%”. For the same compound, the “activity towards RGS7” value on RGS7 is reported as “showed activity towards RGS7; also recorded: activity was observed”. In addition, the “activity against RGS16” value at RGS16 is listed as “activity was observed”.
